Structures can show the parent of a compound that is named as a salt. The source made the active and inactive calls. The rule behind the calls is not given here.
Legend:
NCI-H187 = test: Cytotoxicity against human NCI-H187 cells after 45 hrs by resazurin microplate assay; format: functional, cell-based; settings: NCI-H187, 45 h
Vero = test: Cytotoxicity against african green monkey Vero cells by green fluorescent protein microplate assay; format: cell-based; settings: Chlorocebus sabaeus
[1] = test system: Mycobacterium tuberculosis; test: Antituberculosis activity against Mycobacterium tuberculosis; format: functional, organism-based
KB = test: Cytotoxicity against human KB cells after 45 hrs by resazurin microplate assay; format: functional, cell-based
MCF7 = test: Cytotoxicity against human MCF7 cells after 45 hrs by resazurin microplate assay; format: functional, cell-based; settings: MCF7, 45 h
Plasmodium falciparum = test: Antimalarial activity against Plasmodium falciparum K1 after 24 hrs by [G-3H]hypoxanthine uptake assay; format: functional, organism-based; settings: K1, 24 h
How it was run: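 Multidrug-resistant K1 strain, microculture radioisotope technique. Samples dissolved in DMSO as a 10 mg/mL stock, then diluted with water before testing. IC50 reported.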

Row | SMILES | IC50 (NCI-H187) | IC50 (Vero) | Activity [1] | IC50 (KB) | IC50 (MCF7) | IC50 (Plasmodium falciparum)
1 | Cc1c2ccncc2c(C)c2c1[nH]c1ccccc12 [ELLIPTECINE] | 1.5 µM | 3.8 µM | – | – | – | –
2 | CC1Cc2cc3cc(O)c(-c4c(O)cc5cc6c(c(O)c5c4O)C(=O)OC(C)C6)c(O)c3c(O)c2C(=O)O1 (centres undefined) [ASCHERNAPHTHOPYRONE B] | 95 µM | 52 µM | inactive | > 96 µM | 79 µM | > 19 µM
3 | CC(C)C1=C2CC[C@]3(C)[C@H](CC[C@@H]4[C@@]5(C)CCCC(C)(C)[C@@H]5[C@@H](O)C[C@]43C)[C@@]2(C)CC1 [ZEORININ] | > 118 µM | > 118 µM | inactive | > 118 µM | > 118 µM | > 23 µM
4 | C[C@H]1[C@@H](O)O[C@@H]2O[C@@]3(C)CC[C@H]4[C@H](C)CC[C@@H]1[C@@]24OO3 [ARTENIMOL] | – | – | – | – | – | 0.0046 µM
5 | CC(C)C1=C2CC[C@]3(C)[C@H]([C@H](O)C[C@@H]4[C@@]5(C)CCCC(C)(C)[C@@H]5[C@@H](O)C[C@]43C)[C@@]2(C)CC1 | > 113 µM | > 113 µM | inactive | > 113 µM | > 113 µM | 15 µM
6 | CC1Cc2cc3c(-c4c(O)cc(O)c5c(O)c6c(cc45)CC(C)OC6=O)c(O)cc(O)c3c(O)c2C(=O)O1 (centres undefined) [ASCHERNAPHTHOPYRONE A] | 4.5 µM | > 96 µM | inactive | 17 µM | 87 µM | 7.3 µM
7 | COc1cccc2c1C(=O)c1c(O)c3c(c(O)c1C2=O)C[C@@](O)(C(=O)CO)C[C@@H]3O[C@H]1C[C@H](N)[C@H](O)[C@H](C)O1 [DOXORUBICIN HYDROCHLORIDE] | 0.086 µM | – | – | – | – | –
8 | CC(C)C1=C2CC[C@]3(C)[C@H]([C@H](O)C[C@@H]4[C@@]5(C)CCCC(C)(C)[C@@H]5CC[C@]43C)[C@@]2(C)CC1 | > 118 µM | > 118 µM | inactive | > 118 µM | > 118 µM | > 23 µM

Source: ChEMBL document CHEMBL1157110, “Hopane-type triterpenes and binaphthopyrones from the scale insect pathogenic fungus Aschersonia paraphysata BCC 11964” (J Nat Prod, 2010)
